Laboratory results: PubChem BioAssay AID2292 (The Scripps Research Institute Molecular Screening Center, 2010)
The other results are listed elsewhere or left out. The source made the active and inactive calls.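 The calls were made as follows: active = mean inhibition across replicates above a set limit taken from the earlier primary screen (cut at about 28% in these data); inactive = the rest.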

Each compound was assayed on Epstein-Barr virus nuclear antigen 1 (EBNA-1) DNA-binding domain, Human herpesvirus 4 (assay: blockers of EBV EBNA-1 DNA binding – biochemical, fluorescence polarization, triplicate, confirmation (AID 2292;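 also: plate controls were EBNA-1 protein with DMSO for no effect and wells lacking EBNA-1 for full effect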)). Conditions: Recombinant EBNA-1 DBD, Cy5-DNA fluorescence polarization; at 14.8 µM; active compounds read high.
Procedure, shortened: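 Test system: Purified EBNA-1 DNA-binding domain | Medium: Tris-NaCl buffer, pH 7.4 | Dosing: Single compound dose of 14.8 µM, 1.5% DMSO | Times: Protein-probe premix 30 min, compound exposure 1 h, room temperature | Detection: FP at Ex 620 nm / Em 688 nm | Benchmarks: High control without EBNA-1, low control with EBNA-1 only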

inhibition, active:
CCOC(=O)c1ccc(NC(=O)C2CC(=O)Nc3nc4ccccc4n32)cc1 (stereo unspecified) 61%
COc1ccc(NC(=O)NCc2ccc3c(c2)OCO3)c(OC)c1 57%
CCOc1ccc(OCC)c(NC(=O)C(NS(=O)(=O)c2ccc3c(c2)oc(=O)n3C)C(C)C)c1 (stereo unspecified) 62.8%
COc1ccc(-c2nonc2NC(=O)c2oc3ccc(F)cc3c2C)cc1OC 58.1%
CCC(=O)Nc1ccc(C(=O)Nc2ccc3c(c2)C(=O)N(CC2CCCO2)C3=O)cc1 (stereo unspecified) 58.2%
COc1ccc(C(=O)CSc2nnc(NC(=O)C3CC(=O)N(c4cccc(OC)c4)C3)s2)cc1 (stereo unspecified) 52.3%
COc1ccc(C(=O)Nc2cccc(NC(=O)c3ccc(OC)cc3OC)n2)c(OC)c1 31.9%
O=C(Nc1ccc2ccccc2c1)Nc1ccc2snnc2c1 142%
COC(=O)C1=CN(Cc2ccc(OC)cc2)C=C(C(=O)OC)C1c1ccc(O)c(OC)c1 37.1%
O=C(COc1ccc(/C=N/NC(=O)c2ccc(O)cc2)cc1)Nc1ccc([N+](=O)[O-])cc1 51.1%

inhibition, inactive:
Nc1ccc(S(=O)(=O)Nc2nccc(/C=C/c3ccc(Br)s3)n2)cc1 8.99%
CCOc1ccc(NC(=O)c2ccc(NC(=O)COC(=O)c3ccc(NC(=O)CC#N)cc3)cc2)cc1 3.81%
C/C(=N\N=C(N)N)c1ccc(Cl)cc1 2.77%
Cc1ccc(-c2nn(-c3ccccc3)cc2/C=C2\SC(=S)N(CCCCCC(=O)O)C2=O)o1 16.8%
COC(=O)CSc1nc(C)c2ccc(OC)cc2n1 -0.23%
O=C(Nc1cccc(NC(=O)c2ccc(Br)cc2)c1)c1ccccc1 20.8%
CCOc1[nH]n(-c2ccc(Cl)cc2)c(=O)c1C=Nc1ccc(O)cc1 -11.1%
CC(=O)Nc1ccc(S(=O)(=O)NCC(=O)OCc2cc(=O)oc3ccc4ccccc4c23)cc1 5.47%
Cc1cccc(N(CC(=O)Nc2ccc(-c3nc4ccc(C)cc4s3)cc2)S(C)(=O)=O)c1 12.2%
CC(=O)c1c(C)[nH]c(C(=O)OCC(=O)Nc2sc3c(c2C#N)CCCC3)c1C 25.9%
COc1ccc(CNc2nc3c(c(=O)[nH]c(=O)n3C)n2Cc2ccccc2)cc1 7.27%
